In ChEMBL document CHEMBL5335771, “Thioxanthenone-based derivatives as multitarget therapeutic leads for Alzheimer's disease” (Eur J Med Chem, 2023):
Active and inactive are the calls of the source. The calls are words filed in the database; no cut-off is given here.

Tests used:
[1] = Cytotoxicity against mouse brain Primary embryonic cortical cell assessed as cell death at 30 uM incubated for 4 hrs by propidium iodide dye based spectrofluorometric analysis relative to control; assay type: toxicity
Procedure, shortened: (§1)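 Primary cortical cultures from E16.5 mouse embryo brains, trypsinized, plated on poly-D-lysine, grown in Neurobasal with glutamine, glucose, 5% horse serum and B27; compounds added at 4 DIV. Propidium iodide 30 μM; baseline F1 read 1 h after PI; ex 530/em 645 nm. Fmax after digitonin permeabilization. % death = 100×(Fn−F1)/(Fmax−F1); mean of three independent experiments.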

[2] = Cytotoxicity against mouse brain Primary embryonic cortical cell assessed as cell death at 10 uM incubated for 4 hrs by propidium iodide dye based spectrofluorometric analysis relative to control; assay type: toxicity; procedure, shortened: as §1
[3] = Cytotoxicity against mouse brain Primary embryonic cortical cell assessed as cell death at 10 uM incubated for 3 hrs by propidium iodide dye based spectrofluorometric analysis relative to control; assay type: toxicity; procedure, shortened: as §1
[4] = Cytotoxicity against mouse brain Primary embryonic cortical cell assessed as cell death at 5 uM incubated for 24 hrs by propidium iodide dye based spectrofluorometric analysis relative to control; assay type: toxicity; procedure, shortened: as §1
[5] = Cytotoxicity against mouse brain Primary embryonic cortical cell assessed as cell death at 5 uM incubated for 72 hrs by propidium iodide dye based spectrofluorometric analysis relative to control; assay type: toxicity; procedure, shortened: as §1
[6] = tested on: SH-SY5Y; experiment: Neuroprotective activity against okadaic acid-induced cytotoxicity in human SH-SY5Y cells assessed as increase in cell viability at 0.1 to 10 uM incubated for 24 hrs by MTT assay; assay type: functional, cell-based; details: dose 0.1-10 µM
Procedure, shortened: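 SH-SY5Y cells grown in DMEM with 10% FBS and plated at 4.5×10^4 cells/well. Incubated 24 h at 37 °C, 5% CO2 with compound (0.1–50 μM) plus okadaic acid 100 nM. Viability by MTT, expressed as % of untreated cells; estradiol and PD38 as positive controls. Mean ± SD of three independent experiments; ANOVA with Dunnett's test.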

[7] = Cytotoxicity against mouse brain Primary embryonic cortical cell assessed as cell death at 5 uM incubated for 48 hrs by propidium iodide dye based spectrofluorometric analysis relative to control; assay type: toxicity; procedure, shortened: as §1
[8] = Cytotoxicity against mouse brain Primary embryonic cortical cell assessed as cell death at 10 uM incubated for 1 hr by propidium iodide dye based spectrofluorometric analysis relative to control; assay type: toxicity; procedure, shortened: as §1
[9] = Cytotoxicity against mouse brain Primary embryonic cortical cell assessed as cell death at 10 uM incubated for 72 hrs by propidium iodide dye based spectrofluorometric analysis relative to control; assay type: toxicity; procedure, shortened: as §1
[10] = Cytotoxicity against mouse brain Primary embryonic cortical cell assessed as cell death at 30 uM incubated for 5 hrs by propidium iodide dye based spectrofluorometric analysis relative to control; assay type: toxicity; procedure, shortened: as §1
[11] = target: Acetylcholinesterase (Electrophorus electricus, UniProt O42275); experiment: Inhibition of electric eel AChE using acetylthiocholine iodide as substrate preincubated for 20 mins followed by substrate addition by DTNB reagent based Ellman's method
Acetylcholinesterase, sequence (O42275 whole entry): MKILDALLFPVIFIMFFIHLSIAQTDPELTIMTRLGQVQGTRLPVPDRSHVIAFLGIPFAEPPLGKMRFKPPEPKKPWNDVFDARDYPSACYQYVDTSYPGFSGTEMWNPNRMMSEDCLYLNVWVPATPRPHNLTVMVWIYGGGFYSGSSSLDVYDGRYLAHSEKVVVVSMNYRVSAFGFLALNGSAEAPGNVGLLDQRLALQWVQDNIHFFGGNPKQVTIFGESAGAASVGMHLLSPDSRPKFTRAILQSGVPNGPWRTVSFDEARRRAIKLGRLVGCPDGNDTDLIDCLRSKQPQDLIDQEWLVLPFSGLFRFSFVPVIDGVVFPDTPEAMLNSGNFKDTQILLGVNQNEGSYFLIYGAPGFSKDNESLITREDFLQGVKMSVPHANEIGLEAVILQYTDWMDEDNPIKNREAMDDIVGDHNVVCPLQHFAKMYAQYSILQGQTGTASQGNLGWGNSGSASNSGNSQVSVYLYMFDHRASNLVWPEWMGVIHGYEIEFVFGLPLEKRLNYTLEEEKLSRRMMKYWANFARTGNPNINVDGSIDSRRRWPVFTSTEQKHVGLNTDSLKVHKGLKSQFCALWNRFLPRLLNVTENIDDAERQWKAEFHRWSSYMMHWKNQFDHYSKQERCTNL

[12] = Cytotoxicity against mouse brain Primary embryonic cortical cell assessed as cell death at 2.5 uM incubated for 2 hrs by propidium iodide dye based spectrofluorometric analysis relative to control; assay type: toxicity; procedure, shortened: as §1

## COc1ccc2sc3c(C)ccc(NCCC4CCN(C)CC4)c3c(=O)c2c1
[1]
  Activity: 56.1%
[2]
  Activity: 52.6%
[3]
  Activity: 48.9%
[4]
  Activity: 91.3%
[5]
  Activity: 85.7%
[6]
  Activity: Active
[7]
  Activity: 85.6%
[8]
  Activity: 16.7%
[9]
  Activity: 92.4%
[10]
  Activity: 60.4%
[11]
  IC50: 4.4 µM
[12]
  Activity: 3.8%
